According to ChEMBL document CHEMBL4732051, “The discovery of potent small molecule activators of human STING” (Eur J Med Chem, 2021):
Activity calls are given as the source filed them. The rule behind the calls is not given here.

Key:
[1] = test system: Stimulator of interferon genes protein (Homo sapiens), Q86WV6 [UNDEFINED MUTATION]; test: Activation of human STING R232 in human MDA-MB-468 cells assessed as phosphorylation of IRF3 at (Ser396) at 10 uM incubated for 2 hrs and measured by Western blot analysis; format: cell-based; conditions: filed as activator
Chain of Stimulator of interferon genes protein (Homo sapiens), Q86WV6 [UNDEFINED MUTATION] (Q86WV6 whole entry, looked up, change not shown): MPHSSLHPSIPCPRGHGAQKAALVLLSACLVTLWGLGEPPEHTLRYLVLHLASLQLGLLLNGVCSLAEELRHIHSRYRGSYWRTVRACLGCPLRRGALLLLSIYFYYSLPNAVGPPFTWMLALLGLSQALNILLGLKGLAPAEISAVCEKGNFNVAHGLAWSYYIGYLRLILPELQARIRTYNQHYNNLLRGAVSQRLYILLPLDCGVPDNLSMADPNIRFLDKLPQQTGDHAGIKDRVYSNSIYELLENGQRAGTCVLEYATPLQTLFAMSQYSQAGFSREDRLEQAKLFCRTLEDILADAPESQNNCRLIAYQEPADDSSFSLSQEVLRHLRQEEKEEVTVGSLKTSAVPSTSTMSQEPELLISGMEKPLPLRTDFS
Method in brief: (§1)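 Tumor cell lines or human primary cells carrying endogenous STING variants; STING KO cells as control. 10µM for 2 h, then lysed in RIPA with phosphatase and protease inhibitors. 10 μg protein on 10% SDS-PAGE, blotted for pSTING (Ser366), pIRF3 (Ser396), STING, IRF3 and actin, ECL detection.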

Cytochrome P450 2D6 = Cytochrome P450 2D6 (Homo sapiens, UniProt P10635); test: Inhibition of CYP2D6 (unknown origin); format: ADME
Chain of Cytochrome P450 2D6 (P10635 whole entry): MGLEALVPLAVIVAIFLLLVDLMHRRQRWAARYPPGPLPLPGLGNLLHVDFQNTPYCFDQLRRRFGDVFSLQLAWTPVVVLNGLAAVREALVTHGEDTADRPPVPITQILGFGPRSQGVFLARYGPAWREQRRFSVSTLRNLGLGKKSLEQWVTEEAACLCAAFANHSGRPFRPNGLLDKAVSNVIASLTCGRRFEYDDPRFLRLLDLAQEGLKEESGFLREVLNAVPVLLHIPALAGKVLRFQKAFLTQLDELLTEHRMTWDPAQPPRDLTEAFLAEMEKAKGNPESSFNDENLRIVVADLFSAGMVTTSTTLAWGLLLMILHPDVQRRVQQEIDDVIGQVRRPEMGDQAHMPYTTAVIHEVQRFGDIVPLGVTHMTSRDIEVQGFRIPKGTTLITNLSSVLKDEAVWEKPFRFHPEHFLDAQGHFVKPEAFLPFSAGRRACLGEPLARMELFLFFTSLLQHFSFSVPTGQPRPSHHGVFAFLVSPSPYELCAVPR

[2] = target: T1, Stimulator of interferon genes protein (Homo sapiens, UniProt Q86WV6); test: Activation of human STING in human PBMC cells assessed as induction of CCL20 expression at 10 uM measured by qt-PCR analysis; format: cell-based; conditions: filed as activator
T1 sequence (Q86WV6 whole entry): as the sequence (Q86WV6 whole entry, looked up, change not shown) above
Method in brief: (§2)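 2 x 10^5 freshly isolated human PBMC from healthy donors, separated on Histopaque, given a single compound concentration. Harvested early (6 hr) or late (20h). Cytokine mRNA read by qRT-PCR as relative normalized expression (fold) against vehicle-treated cells.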

[3] = test system: Stimulator of interferon genes protein (Homo sapiens), Q86WV6 [R71H,G230A,R293Q]; test: Activation of human STING HAQ mutant expressed in HEK293T cells assessed as phosphorylation of IRF-3 at (Ser396) at 10 uM incubated for 2 hrs and measured by Western blot analysis; format: cell-based; conditions: filed as activator
Chain of Stimulator of interferon genes protein (Homo sapiens), Q86WV6 [R71H,G230A,R293Q] (Q86WV6 whole entry R71H/G230A/R293Q): as the sequence (Q86WV6 whole entry, looked up, change not shown) above, with R71H, G230A, R293Q counted along it
Method in brief: (§3)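 HEK293T clones stably carrying each human STING variant, picked by blasticidin selection and limiting dilution. 5 x 10^5 cells were exposed to compound at 10μM for 2 h, lysed in RIPA with phosphatase and protease inhibitors, and 10 μg protein run on 10% SDS-PAGE. Immunoblots probed for pSTING (Ser366), pIRF3 (Ser396), total STING, IRF3 and actin, detected by ECL.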

HEK293T [4] = test: Induction of STING R232H mutant (unknown origin) expressed in HEK293T cells assessed as increase in luciferase coupled ISG54-ISRE activity incubated for 18 hrs luciferase reporter gene assay; format: cell-based; conditions: Homo sapiens, filed as activator
[5] = target: Stimulator of interferon genes protein (Macaca fascicularis) (UniProt A0A2K5TV20); test: Activation of cynomolgus monkey STING; conditions: filed as activator
Chain of Stimulator of interferon genes protein (Macaca fascicularis) (A0A2K5TV20 as listed by the source): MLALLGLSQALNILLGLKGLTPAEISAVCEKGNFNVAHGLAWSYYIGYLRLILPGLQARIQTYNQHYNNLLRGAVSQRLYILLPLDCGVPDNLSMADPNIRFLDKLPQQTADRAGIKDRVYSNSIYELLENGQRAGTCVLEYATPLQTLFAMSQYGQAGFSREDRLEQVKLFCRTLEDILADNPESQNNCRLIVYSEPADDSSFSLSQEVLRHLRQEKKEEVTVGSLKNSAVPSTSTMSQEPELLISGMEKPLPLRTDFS

[6] = Stability in human plasma at 37 degC by LC-MS/MS analysis; format: ADME, cell-free
Method in brief: (§4)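 Compound at 10 μM was incubated in mouse or human plasma at 37°C and its stability assessed.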

HEK293T [7] = test: Induction of STING H232 mutant (unknown origin) expressed in HEK293T cells assessed as increase in luciferase coupled ISG54-ISRE activity incubated for 18 hrs luciferase reporter gene assay; format: cell-based; conditions: Homo sapiens, filed as activator
[8] = target: T1, Stimulator of interferon genes protein; test: Activation of human STING in human PBMC cells assessed as induction of IFNbeta expression at 10 uM incubated upto 24 hrs and measured by qt-PCR analysis; format: cell-based; conditions: filed as activator, time hrs <=24; method in brief: as §2
[9] = Cmax in BALB/c mouse at 5 mg/kg, iv measured up to 24 hrs by LC-MS/MS analysis; format: ADME, organism-based; design: route intravenous, dose 5 mg/kg, time <=24; conditions: in vivo
Method in brief: (§5)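 Overnight-fasted mice, n=3 per group, single dose by lateral tail vein (iv) or oral gavage (po). Retro-orbital blood under isoflurane at 2 min–24 h (iv) or 5 min–24 h (po). Plasma spun at 1500 x g, 15 min, 4 °C, stored -80 °C, then analysed by LCMS.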

[10] = Cmax in BALB/c mouse at 10 mg/kg, po measured up to 24 hrs by LC-MS/MS analysis; format: ADME, organism-based; design: route oral, dose 10 mg/kg, time <=24; conditions: in vivo; method in brief: as §5
[11] = test system: Stimulator of interferon genes protein (Homo sapiens), Q86WV6 [UNDEFINED MUTATION]; test: Activation of human STING R232 in A 172 cells assessed as phosphorylation at (Ser366) at 10 uM incubated for 2 hrs and measured by Western blot analysis; format: cell-based; conditions: filed as activator; method in brief: as §1
[12] = Stability in mouse plasma at 37 degC by LC-MS/MS analysis; format: ADME, cell-free; method in brief: as §4
HeLa = test: Cytotoxicity against human HeLa cells at 5 to 10 uM; format: cell-based; conditions: dose 5-10 µM
[13] = test system: Stimulator of interferon genes protein (Homo sapiens), Q86WV6 [R71H,G230A,R293Q]; test: Induction of STING HAQ mutant (unknown origin) expressed in HEK293T cells assessed as increase in luciferase coupled ISG54-ISRE activity incubated for 18 hrs luciferase reporter gene assay; format: cell-based; conditions: filed as activator
[14] = test system: Stimulator of interferon genes protein (Homo sapiens), Q86WV6 [UNDEFINED MUTATION]; test: Activation of human STING R232 in human dendritic cells assessed as induction of CD86 measured by qt-PCR analysis; format: cell-based; conditions: Dendritic cell, filed as activator
Method in brief: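 PBMC isolated on Histopaque 1077, ACK-lysed, monocytes purified by MACS. Monocytes at 1 x 10^6 cells/ml in RPMI/10% FBS with 100ng/ml GMCSF and 50ng/ml IL4, 37 °C, 5% CO2, for 24–36 h. Compound added (1% DMSO final) for 6 h. CD86 and CD83 read by qPCR as fold of vehicle-treated cells.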

hERG (KCNH2) = hERG (KCNH2) (Homo sapiens, UniProt Q12809); test: Inhibition of human ERG at 10 uM
Chain of hERG (KCNH2) (Q12809 whole entry): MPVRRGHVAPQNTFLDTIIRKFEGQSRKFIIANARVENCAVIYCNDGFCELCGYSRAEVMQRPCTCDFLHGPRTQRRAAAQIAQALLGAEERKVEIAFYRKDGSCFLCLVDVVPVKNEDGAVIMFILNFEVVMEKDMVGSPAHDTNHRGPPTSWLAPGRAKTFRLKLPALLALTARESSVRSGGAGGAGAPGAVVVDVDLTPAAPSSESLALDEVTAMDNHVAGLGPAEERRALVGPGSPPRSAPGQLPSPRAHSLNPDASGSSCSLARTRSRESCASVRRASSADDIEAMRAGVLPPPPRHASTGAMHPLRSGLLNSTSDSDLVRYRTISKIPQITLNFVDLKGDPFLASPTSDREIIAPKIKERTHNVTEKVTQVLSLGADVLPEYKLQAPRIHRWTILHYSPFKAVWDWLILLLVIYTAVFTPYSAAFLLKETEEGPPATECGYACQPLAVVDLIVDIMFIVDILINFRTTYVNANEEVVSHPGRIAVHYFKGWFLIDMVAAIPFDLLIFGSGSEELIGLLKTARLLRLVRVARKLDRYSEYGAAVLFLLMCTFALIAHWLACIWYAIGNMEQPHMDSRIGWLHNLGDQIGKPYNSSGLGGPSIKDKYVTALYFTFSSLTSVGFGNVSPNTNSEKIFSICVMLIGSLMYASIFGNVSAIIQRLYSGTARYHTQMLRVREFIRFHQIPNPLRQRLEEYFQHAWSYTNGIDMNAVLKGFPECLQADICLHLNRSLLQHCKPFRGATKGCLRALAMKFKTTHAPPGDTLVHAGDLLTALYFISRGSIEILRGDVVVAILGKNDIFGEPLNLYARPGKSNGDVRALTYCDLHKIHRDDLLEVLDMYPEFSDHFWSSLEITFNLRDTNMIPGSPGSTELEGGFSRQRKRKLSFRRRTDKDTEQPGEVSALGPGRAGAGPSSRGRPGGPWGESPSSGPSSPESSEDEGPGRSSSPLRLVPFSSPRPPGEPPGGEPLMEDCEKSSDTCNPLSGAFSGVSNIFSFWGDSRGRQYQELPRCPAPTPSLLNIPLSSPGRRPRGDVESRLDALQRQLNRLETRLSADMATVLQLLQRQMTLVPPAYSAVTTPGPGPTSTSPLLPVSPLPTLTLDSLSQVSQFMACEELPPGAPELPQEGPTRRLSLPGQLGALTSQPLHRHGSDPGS

[15] = Chemical stability of compound in buffer at pH 3 to 8
HEK293T [16] = test: Activation of human STING R232H mutant expressed in HEK293T cells assessed as phosphorylation at (Ser366) upto 10 uM incubated for 2 hrs and measured by Western blot analysis; format: cell-based; conditions: filed as activator, dose microM <=10, time 2.0 hrs; method in brief: as §3
[17] = Oral bioavailability in BALB/c mouse at 10 mg/kg measured up to 24 hrs by LC-MS/MS analysis; format: ADME, organism-based; conditions: in vivo
Method in brief: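 Overnight-fasted mice, randomized, n=3 per group, each given a single dose by lateral tail vein (iv) or oral gavage. Blood (50 μl per point, under isoflurane) was taken from the retro-orbital plexus. Sampling was at 2 min–24 h after iv and 5 min–24 h after oral dosing. Plasma was separated at 1500 x g for 15 min at 4 °C, stored at -80 °C, and analysed by LCMS.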

[18] = AUC in BALB/c mouse at 5 mg/kg, iv measured up to 24 hrs by LC-MS/MS analysis; format: ADME, organism-based; design: route intravenous, dose 5 mg/kg, time <=24; conditions: in vivo; method in brief: as §5
CCRF-SB = test: Activation of human wild type STING R232 expressed in CCRF-SB cells assessed as phosphorylation at (Ser396) at 10 uM incubated for 2 hrs and measured by Western blot analysis; conditions: filed as activator

Activity [1]: Active
inhibition (INH) (Cytochrome P450 2D6): Not Active
Activity [3]: Active
Activity [5]: Active
Stabilty [6]: Stable
Cmax [9]: 1870 ng/mL
Cmax [10]: 1720 ng/mL
Activity [11]: Active
Stabilty [12]: Stable
Activity [13]: Active
Stabilty [15]: Stable
bioavailability [17]: 86%
AUC at 24 h [18]: 1220 ng·h/mL
Compound: CC1(C)C(=O)N(Cc2c(F)cccc2Cl)c2cc(C(=O)NCc3c(F)cc(F)cc3F)ccc21
Activity [2]: Active
Activity (HEK293T [4]): Active
Activity (HEK293T [7]): Active
Activity [8]: Active
Activity (HeLa): Non-Toxic
Activity [14]: Active
inhibition at 10 µM (hERG (KCNH2)): 20%
Activity (HEK293T [16]): Dose-dependent effect
Activity (CCRF-SB): Active
